Reference: publication PMC8569940 (European journal of medicinal chemistry, 2020)

Tests used:
Kunming mice = assay: Acute toxicity study, single intraperitoneal dose; format: in vivo
Outline: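 Kunming mice, four groups of 8 (half male, half female), each given one intraperitoneal injection of test compound at 10, 20 or 40 mg/kg or vehicle. Mortality and clinical signs in eyes, skin and fur recorded. Body weights measured daily after treatment. Mice dissected to check for ascites and liver volume.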

JAK2 = JAK2 (Homo sapiens, UniProt O60674); assay: Enzyme inhibition JAK2; format: biochemical
Sequence of JAK2 (O60674 whole entry): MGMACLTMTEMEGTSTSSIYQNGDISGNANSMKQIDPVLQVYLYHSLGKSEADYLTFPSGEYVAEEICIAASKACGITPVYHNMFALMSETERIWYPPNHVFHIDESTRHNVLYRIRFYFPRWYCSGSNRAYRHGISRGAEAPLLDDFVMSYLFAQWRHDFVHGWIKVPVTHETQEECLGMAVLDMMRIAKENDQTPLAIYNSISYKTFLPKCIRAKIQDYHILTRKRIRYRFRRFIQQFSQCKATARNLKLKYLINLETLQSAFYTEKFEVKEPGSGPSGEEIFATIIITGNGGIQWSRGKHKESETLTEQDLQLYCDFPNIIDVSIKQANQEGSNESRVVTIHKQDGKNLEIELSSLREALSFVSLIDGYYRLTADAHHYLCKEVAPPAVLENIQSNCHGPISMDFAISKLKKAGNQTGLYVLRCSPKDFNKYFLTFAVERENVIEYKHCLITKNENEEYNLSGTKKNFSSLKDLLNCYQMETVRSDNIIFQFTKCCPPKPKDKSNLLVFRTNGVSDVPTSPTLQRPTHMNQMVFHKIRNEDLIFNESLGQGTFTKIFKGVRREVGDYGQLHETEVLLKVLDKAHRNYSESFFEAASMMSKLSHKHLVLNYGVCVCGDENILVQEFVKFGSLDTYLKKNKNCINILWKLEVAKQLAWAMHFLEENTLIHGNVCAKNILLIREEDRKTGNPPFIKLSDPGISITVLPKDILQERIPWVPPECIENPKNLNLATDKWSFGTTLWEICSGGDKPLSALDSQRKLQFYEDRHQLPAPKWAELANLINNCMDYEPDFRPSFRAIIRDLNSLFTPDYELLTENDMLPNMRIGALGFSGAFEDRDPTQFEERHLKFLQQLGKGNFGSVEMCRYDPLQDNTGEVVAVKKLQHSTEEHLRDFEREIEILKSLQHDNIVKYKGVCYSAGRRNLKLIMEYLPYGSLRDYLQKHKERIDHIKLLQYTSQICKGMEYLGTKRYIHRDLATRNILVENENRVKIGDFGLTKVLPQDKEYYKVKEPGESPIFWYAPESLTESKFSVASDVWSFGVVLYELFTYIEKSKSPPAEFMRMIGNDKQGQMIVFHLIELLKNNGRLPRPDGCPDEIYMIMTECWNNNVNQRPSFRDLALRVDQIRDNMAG

4T1 tumor = assay: In vivo antitumor effect, orthotopic 4T1 tumor-bearing mice; conditions: 2 mg/kg, in comparison with the control group
AURKA = target: T1, AURKA (Homo sapiens, UniProt O14965); assay: Enzyme inhibition AURKA; format: biochemical; conditions: tested at 100 μM
T1 sequence (O14965 1-403): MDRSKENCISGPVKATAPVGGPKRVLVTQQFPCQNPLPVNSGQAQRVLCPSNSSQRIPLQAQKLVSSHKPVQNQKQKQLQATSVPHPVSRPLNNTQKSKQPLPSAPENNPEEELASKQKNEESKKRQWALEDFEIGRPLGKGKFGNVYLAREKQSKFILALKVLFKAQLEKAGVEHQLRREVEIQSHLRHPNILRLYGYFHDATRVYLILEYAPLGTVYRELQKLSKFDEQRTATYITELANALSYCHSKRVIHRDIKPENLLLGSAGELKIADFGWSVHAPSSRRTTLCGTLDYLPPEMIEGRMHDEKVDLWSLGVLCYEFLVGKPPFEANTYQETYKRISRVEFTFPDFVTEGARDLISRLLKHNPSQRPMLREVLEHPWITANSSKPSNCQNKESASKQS

MAPK10 = MAPK10 (Homo sapiens, UniProt P53779); assay: Enzyme inhibition MAPK10; format: biochemical; conditions: tested at 100 μM
Sequence of MAPK10 (P53779 whole entry): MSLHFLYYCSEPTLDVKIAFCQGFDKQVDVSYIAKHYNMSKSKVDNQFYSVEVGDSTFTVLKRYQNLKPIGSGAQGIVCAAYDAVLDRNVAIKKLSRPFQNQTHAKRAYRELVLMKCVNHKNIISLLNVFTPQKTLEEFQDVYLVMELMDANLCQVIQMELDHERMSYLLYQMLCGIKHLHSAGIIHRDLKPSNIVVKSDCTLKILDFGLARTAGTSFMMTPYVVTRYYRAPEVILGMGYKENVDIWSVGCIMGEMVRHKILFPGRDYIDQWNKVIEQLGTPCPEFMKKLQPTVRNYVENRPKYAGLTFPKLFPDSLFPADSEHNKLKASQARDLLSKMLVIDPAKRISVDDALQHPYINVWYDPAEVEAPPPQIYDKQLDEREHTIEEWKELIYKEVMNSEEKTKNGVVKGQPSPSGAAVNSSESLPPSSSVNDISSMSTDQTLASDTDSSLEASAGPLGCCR

MDA-MB-231 cells = assay: Apoptosis detection assay; format: cell-based, human
Outline: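 MDA-MB-231 cells seeded at 5 × 10^5 cells/mL in six-well plates. Treated with test compound at different concentrations for 24 h (48 h per results text); combretastatin A4 as positive control. Cells trypsinised, washed twice in cold PBS, resuspended in binding buffer, then stained with annexin V-FITC 15 min at room temperature. PI added for a further 15 min in the dark. Read by flow cytometry.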

[1] = female mice, highest dose group (40 mg/kg)

O=C1C=CC2(C=C1)OCC(=O)N2c1nc(-c2cccc3ccccc23)nn1-c1ccccc1 [Compound 6a, 4-(3-(Naphthalen-1-yl)-1-phenyl-1H-1,2,4-triazol-5-yl)-1-oxa-4-azaspiro[4.5] deca-6,9-diene-3,8-dione]
toxicity to the major organ in mice (Kunming mice; 20 mg/kg): no apparent toxicity | clinical signs in the eyes, skin, and fur (Kunming mice; 40 mg/kg): no remarkable clinical signs | ascites at dissection (Kunming mice; [1]): Ascites were detected | liver volume at dissection (Kunming mice; [1]): decreased liver volume | gain of bodyweight (Kunming mice; highest dose group (40 mg/kg)): lower than the other three groups | mortality (Kunming mice; single dose 10, 20, 40 mg/kg i.p.): No mortality occurred | inhibition on the Janus kinases 2 (JAK2): weak inhibition | IC50 (JAK2; Inhibitory effect (IC50) JAK2 Repeat 1, Repeat 1): 41.3 µM | IC50 (JAK2; Inhibitory effect (IC50) JAK2 Repeat 2, Repeat 2): 76.6 µM | size of the spleen and liver (4T1 tumor): enlarged | effect on AURKA (AURKA): did not have any significant effect | effect on MAPK10 (MAPK10): did not have any significant effect | early and late apoptosis (MDA-MB-231 cells; MDA-MB-231, 1 μM): induced both early and late apoptosis | induction of cell apoptosis (MDA-MB-231 cells; MDA-MB-231, 48 h of treatment): induce cell apoptosis in a dose-dependent manner
